Tests used:
[1] = species: Homo sapiens; experiment: Selectivity ratio of Ki for human recombinant carbonic anhydrase 2 to Ki for human recombinant carbonic anhydrase 12
[2] = target: Carbonic anhydrase 1 (Homo sapiens, UniProt P00915); experiment: Inhibition of human recombinant carbonic anhydrase 1 preincubated for 15 mins by stopped flow CO2 hydration method
In short: (§1)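 Stopped-flow assay of CO2 hydration by in-house recombinant CA isoforms. Phenol red 0.2 mM read at 557 nm, in 20 mM Tris pH 8.3 with 20 mM Na2SO4 for constant ionic strength. CO2 1.7–17 mM; initial rates over 10–100 s, uncatalyzed rate subtracted. Inhibitor diluted in buffer down to 0.005 nM and preincubated with enzyme 15 min at room temperature. Ki by non-linear least squares with Cheng-Prusoff, mean of ≥3 determinations.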

[3] = target: Carbonic anhydrase 2 (Homo sapiens, UniProt P00918); experiment: Inhibition of human recombinant carbonic anhydrase 2 preincubated for 15 mins by stopped flow CO2 hydration method
[4] = species: Homo sapiens; experiment: Selectivity ratio of Ki for human recombinant carbonic anhydrase 2 to Ki for human recombinant carbonic anhydrase 1
[5] = target: Carbonic anhydrase 9 (Homo sapiens, UniProt Q16790); experiment: Inhibition of human recombinant carbonic anhydrase 9 preincubated for 15 mins by stopped flow CO2 hydration method; in short: as §1
[6] = target: Carbonic anhydrase 12 (Homo sapiens, UniProt O43570); experiment: Inhibition of human recombinant carbonic anhydrase 12 preincubated for 15 mins by stopped flow CO2 hydration method; in short: as §1
Carbonic anhydrase 12, sequence (O43570 whole entry): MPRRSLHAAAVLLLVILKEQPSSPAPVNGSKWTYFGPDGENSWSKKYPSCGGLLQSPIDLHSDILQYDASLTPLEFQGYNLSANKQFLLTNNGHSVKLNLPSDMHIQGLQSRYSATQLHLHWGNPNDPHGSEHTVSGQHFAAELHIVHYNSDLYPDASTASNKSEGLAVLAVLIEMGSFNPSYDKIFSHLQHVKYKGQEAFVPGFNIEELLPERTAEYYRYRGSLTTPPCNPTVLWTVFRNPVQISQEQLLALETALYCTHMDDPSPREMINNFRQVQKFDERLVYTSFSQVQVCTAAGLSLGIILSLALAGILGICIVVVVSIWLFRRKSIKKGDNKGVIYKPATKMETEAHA

[7] = species: Homo sapiens; experiment: Selectivity ratio of Ki for human recombinant carbonic anhydrase 9 to Ki for human recombinant carbonic anhydrase 2
[8] = species: Homo sapiens; experiment: Selectivity ratio of Ki for human recombinant carbonic anhydrase 12 to Ki for human recombinant carbonic anhydrase 2
[9] = species: Homo sapiens; experiment: Selectivity ratio of Ki for human recombinant carbonic anhydrase 1 to Ki for human recombinant carbonic anhydrase 2

Carbonic anhydrase 1, sequence (P00915 whole entry, canonical isoform): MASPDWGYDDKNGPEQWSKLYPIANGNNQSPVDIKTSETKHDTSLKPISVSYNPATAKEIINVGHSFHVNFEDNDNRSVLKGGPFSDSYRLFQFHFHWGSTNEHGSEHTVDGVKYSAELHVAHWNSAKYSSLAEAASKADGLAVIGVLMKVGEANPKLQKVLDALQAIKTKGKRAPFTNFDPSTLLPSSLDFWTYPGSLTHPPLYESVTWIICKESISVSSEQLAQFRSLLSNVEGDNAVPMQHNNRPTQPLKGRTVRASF

SMILES	Ratio Ki [1]	Ki [2] [nM]	Ki [3] [nM]	Ratio Ki [4]	Ki [5] [nM]	Ki [6] [nM]	Ratio Ki [7]	Ratio Ki [8]	Ratio Ki [9]
COc1ccc(-c2cnc(C)o2)cc1S(N)(=O)=O	> 100000	> 10000	4420	> 100000	276	3540	–	–	–
Cc1ncc(-c2csc(S(N)(=O)=O)c2)o1	–	0.05	0.01	1000	26.3	3.6	–	–	–
NS(=O)(=O)c1cc(-c2cnc(C(=O)N3CCCC3)o2)cs1	–	79.9	0.02	1000	15.2	64.4	–	–	–
Cc1ccc(-c2cnc(C(=O)N3CCOCC3)o2)cc1S(N)(=O)=O	> 100000	58.6	0.28	> 100000	3.7	557	–	–	–
COc1ccc(-c2cnc(C3CC3)o2)cc1S(N)(=O)=O	> 100000	> 10000	8860	> 100000	438	7960	–	–	–
Cc1ncc(-c2ccc(S(N)(=O)=O)s2)o1	–	141	6.3	1000	10.5	9.4	–	–	–
Cc1ccc(-c2cnc(C(=O)N3CCCC3)o2)cc1S(N)(=O)=O	> 100000	8.5	0.01	> 100000	42.5	2790	–	–	–
COc1ccc(-c2cnc(C3CCC3)o2)cc1S(N)(=O)=O	> 100000	6110	58.2	> 100000	–	62.8	–	–	–
Cc1ncc(-c2ccc(C)c(S(N)(=O)=O)c2)o1	> 100000	45.4	7.1	> 100000	274	245	–	–	–
NS(=O)(=O)c1ccc(-c2cnc(C(=O)N3CCCC3)o2)s1	–	41.9	0.01	1000	18.7	6.7	–	–	–
COc1ccc(-c2cnc(C(=O)N3CCOCC3)o2)cc1S(N)(=O)=O	> 100000	> 10000	0.05	> 100000	4.5	> 10000	–	–	–
NS(=O)(=O)c1ccc(-c2cnc(C3CC3)o2)s1	–	130	4.8	1000	122	9.2	–	–	–
Cc1ccc(-c2cnc(C3CCC3)o2)cc1S(N)(=O)=O	> 100000	231	283	> 100000	285	1390	–	–	–
Cc1ccc(-c2cnc(C3CC3)o2)cc1S(N)(=O)=O	> 100000	289	63.9	> 100000	–	381	–	–	–
COc1ccc(-c2cnc(C(=O)N3CCCC3)o2)cc1S(N)(=O)=O	> 100000	> 10000	0.01	> 100000	4.1	8570	–	–	–
Cc1ncc(-c2ccc(S(N)(=O)=O)cc2)o1	–	96.3	–	–	23.1	8.5	–	–	–
NS(=O)(=O)c1ccc(-c2cnc(C3CCC3)o2)cc1	–	55.3	0.02	–	–	8.7	100	100	100

More lines, in order of falling Ki [2], values ahead:

Ratio Ki [1]	Ki [2] [nM]	Ki [3] [nM]	Ratio Ki [4]	Ki [5] [nM]	Ki [6] [nM]	Ratio Ki [7]	Ratio Ki [8]	Ratio Ki [9]	SMILES
–	36.8	0.01	1000	–	5.1	–	–	–	NS(=O)(=O)c1ccc(-c2cnc(C3CCC3)o2)s1
–	22.5	–	–	36.4	30.3	–	–	–	NS(=O)(=O)c1ccc(-c2cnc(C(=O)N3CCOCC3)o2)s1
–	22	2.5	1000	–	8.7	–	–	–	NS(=O)(=O)c1cc(-c2cnc(C3CC3)o2)cs1
–	9	0.01	1000	25.9	6.6	–	–	–	NS(=O)(=O)c1cc(-c2cnc(C3CCC3)o2)cs1
–	4.8	0.01	–	3.2	6.2	100	100	100	NS(=O)(=O)c1ccc(-c2cnc(C3CC3)o2)cc1
–	0.09	0.03	1000	–	9.2	–	–	–	NS(=O)(=O)c1cc(-c2cnc(C(=O)N3CCOCC3)o2)cs1
–	0.01	0.008	–	1.6	6.9	–	–	–	NS(=O)(=O)c1ccc(-c2cnc(C(=O)N3CCOCC3)o2)cc1
–	0.01	0.009	–	1.7	42.3	–	–	–	NS(=O)(=O)c1ccc(-c2cnc(C(=O)N3CCCC3)o2)cc1
